Reference: BindingDB's records for doi:10.1128/AAC.00669-08 (Tibotec, 2008)
pIC50: −log10 of the molar value.

Legend:
[1] = target: T1, DNA polymerase alpha catalytic subunit (Homo sapiens, UniProt P09884); assay: Inhibition of human DNA polymerase alpha
T1 sequence (P09884 whole entry): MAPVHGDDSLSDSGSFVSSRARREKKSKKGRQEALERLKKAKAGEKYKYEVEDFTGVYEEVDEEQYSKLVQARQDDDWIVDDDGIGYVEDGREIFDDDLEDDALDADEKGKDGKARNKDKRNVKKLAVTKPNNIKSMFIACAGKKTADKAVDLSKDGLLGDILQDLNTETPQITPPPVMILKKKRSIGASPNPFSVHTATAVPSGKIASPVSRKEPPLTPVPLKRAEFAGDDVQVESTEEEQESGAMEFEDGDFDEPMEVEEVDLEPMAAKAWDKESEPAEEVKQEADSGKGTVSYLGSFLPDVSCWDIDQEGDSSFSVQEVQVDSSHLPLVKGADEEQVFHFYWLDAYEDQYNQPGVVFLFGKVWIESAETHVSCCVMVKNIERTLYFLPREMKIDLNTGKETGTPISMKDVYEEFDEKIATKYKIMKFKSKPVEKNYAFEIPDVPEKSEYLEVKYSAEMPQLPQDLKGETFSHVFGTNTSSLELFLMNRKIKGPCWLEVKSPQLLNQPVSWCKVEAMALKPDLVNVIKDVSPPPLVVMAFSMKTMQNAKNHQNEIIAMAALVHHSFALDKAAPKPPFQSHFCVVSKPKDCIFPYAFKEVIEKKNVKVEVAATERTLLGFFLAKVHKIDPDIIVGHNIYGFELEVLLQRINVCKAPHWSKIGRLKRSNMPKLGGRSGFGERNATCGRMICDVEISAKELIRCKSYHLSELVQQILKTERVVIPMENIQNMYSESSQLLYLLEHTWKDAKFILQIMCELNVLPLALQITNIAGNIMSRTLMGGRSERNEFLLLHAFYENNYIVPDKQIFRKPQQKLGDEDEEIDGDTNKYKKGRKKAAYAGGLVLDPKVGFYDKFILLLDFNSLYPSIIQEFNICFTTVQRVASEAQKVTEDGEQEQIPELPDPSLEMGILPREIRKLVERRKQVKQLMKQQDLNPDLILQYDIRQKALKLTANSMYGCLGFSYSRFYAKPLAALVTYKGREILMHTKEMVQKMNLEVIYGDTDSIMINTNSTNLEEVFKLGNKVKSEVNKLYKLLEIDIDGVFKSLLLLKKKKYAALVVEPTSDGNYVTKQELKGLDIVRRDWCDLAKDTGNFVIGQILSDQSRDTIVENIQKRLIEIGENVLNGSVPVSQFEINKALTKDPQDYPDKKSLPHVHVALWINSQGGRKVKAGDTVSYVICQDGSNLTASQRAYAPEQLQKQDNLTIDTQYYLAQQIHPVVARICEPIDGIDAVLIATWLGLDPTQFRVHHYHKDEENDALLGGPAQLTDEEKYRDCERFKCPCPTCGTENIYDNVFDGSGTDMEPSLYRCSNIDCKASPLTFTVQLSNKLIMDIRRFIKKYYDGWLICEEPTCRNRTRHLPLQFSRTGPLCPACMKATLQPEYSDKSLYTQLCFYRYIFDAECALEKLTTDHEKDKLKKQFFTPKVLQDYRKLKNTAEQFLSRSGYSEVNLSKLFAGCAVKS
Outline: (§1)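 Each enzyme–compound pair was tested in duplicate over 0.8 to 100 μM, with 100 μM as the highest dose. Each run included a no-inhibitor control, a solvent dilution (0.016 to 2% DMSO) and the relevant reference inhibitor. Percent inhibition at 100 μM was recorded for polymerase γ.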

DNA polymerase beta = DNA polymerase beta (Homo sapiens, UniProt P06746); assay: Inhibition of human DNA polymerase beta; outline: as §1
[2] = target: T2, DNA polymerase subunit gamma-1 (Homo sapiens, UniProt P54098); assay: Inhibition of human DNA polymerase gamma; outline: as §1
T2 sequence (P54098 whole entry): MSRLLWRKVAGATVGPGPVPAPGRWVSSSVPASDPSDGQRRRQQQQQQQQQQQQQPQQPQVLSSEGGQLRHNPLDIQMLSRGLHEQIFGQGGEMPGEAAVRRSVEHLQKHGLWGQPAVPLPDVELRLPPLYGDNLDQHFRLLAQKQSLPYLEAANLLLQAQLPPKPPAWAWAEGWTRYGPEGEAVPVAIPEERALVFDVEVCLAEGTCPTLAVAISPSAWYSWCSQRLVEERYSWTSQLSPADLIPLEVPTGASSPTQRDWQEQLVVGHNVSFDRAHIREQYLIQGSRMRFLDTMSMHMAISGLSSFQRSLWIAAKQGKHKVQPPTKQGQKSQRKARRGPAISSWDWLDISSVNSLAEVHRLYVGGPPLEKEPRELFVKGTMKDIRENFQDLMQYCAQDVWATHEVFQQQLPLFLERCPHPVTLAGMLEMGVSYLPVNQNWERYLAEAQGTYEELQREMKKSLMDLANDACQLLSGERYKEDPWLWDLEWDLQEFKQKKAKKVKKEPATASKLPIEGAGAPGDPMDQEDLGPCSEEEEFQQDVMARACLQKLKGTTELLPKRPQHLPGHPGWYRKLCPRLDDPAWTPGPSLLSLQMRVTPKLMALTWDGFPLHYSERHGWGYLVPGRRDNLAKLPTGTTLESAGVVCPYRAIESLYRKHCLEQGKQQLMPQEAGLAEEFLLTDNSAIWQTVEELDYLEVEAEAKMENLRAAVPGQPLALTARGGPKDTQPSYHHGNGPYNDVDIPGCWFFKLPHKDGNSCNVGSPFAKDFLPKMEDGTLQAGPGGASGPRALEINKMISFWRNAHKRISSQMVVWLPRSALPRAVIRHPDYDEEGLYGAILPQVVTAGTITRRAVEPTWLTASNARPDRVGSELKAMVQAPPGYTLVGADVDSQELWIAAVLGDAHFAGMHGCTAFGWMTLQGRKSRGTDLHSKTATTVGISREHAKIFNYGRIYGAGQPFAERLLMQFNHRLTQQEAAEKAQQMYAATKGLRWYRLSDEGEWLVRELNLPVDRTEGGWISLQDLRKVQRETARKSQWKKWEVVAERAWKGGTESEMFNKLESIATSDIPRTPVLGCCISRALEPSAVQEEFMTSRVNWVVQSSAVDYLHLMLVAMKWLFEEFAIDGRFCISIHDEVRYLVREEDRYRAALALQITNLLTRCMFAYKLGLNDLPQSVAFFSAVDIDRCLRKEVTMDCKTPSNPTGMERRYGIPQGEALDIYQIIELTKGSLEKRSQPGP

Translocator protein [3] = target: T3, Translocator protein (Homo sapiens, UniProt P30536); assay: (§2) Inhibition of peripheral benzodiazepine BZD receptor by radioligand binding assay
Outline: (§3)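 Radioligand binding assays for the GABA-A central BZD receptor and the peripheral BZD receptor were run as a single experiment in duplicate.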

Translocator protein [4] = target: T3, Translocator protein; assay: as §2; outline: as §3; remark: listed apart in the source

T3 sequence (P30536 whole entry): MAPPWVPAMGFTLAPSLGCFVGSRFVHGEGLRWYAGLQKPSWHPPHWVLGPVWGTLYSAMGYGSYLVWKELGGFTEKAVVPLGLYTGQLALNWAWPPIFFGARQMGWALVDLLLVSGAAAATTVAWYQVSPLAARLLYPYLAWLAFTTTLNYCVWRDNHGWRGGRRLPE

Structure (SMILES) | pIC50 [1] | pIC50 (DNA polymerase beta) | pIC50 [2] | pIC50 (Translocator protein [3]) | pIC50 (Translocator protein [4])
CC(=O)N1c2ccccc2N=C2CC(C)(C)CC(=O)C2C1c1ccc(Cl)cc1Cl (stereo not drawn) [10-acetyl-11-(2,4-dichlorophenyl)-3,3-dimethyl-2,3,4,5,10,11-hexahydro-1H-dibenzo[b,e][1,4]diazepin-1-one] | < 4.00 | < 4.00 | < 4.00 | – | –
CC(=O)N1c2cccc(O)c2N=C2CC(C)(C)CC(=O)C2C1c1ccc(OCc2ccccc2)cc1Cl (stereo not drawn) [10-acetyl-11-(4-(benzyloxy)-2-chlorophenyl)-6-hydroxy-3,3-dimethyl-2,3,4,5,10,11-hexahydro-1H-dibenzo[b,e][1,4]diazepin-1-one] | – | – | – | < 4.52 | < 4.52
COc1ccc(C2C3C(=O)CC(C)(C)CC3=Nc3ccccc3N2C(C)=O)cc1OCc1ccccc1 (stereo not drawn) [10-acetyl-11-(3-(benzyloxy)-4-methoxyphenyl)-3,3-dimethyl-2,3,4,5,10,11-hexahydro-1H-dibenzo[b,e][1,4]diazepin-1-one] | < 4.00 | < 4.00 | < 4.00 | – | –
